Test results taken from ChEMBL document CHEMBL1268916, “Second generation 2-pyridyl biphenyl amide inhibitors of the hedgehog pathway” (Bioorg Med Chem Lett, 2010).
≈ marks a conversion by molar mass, not a printed value. Calls of active or inactive are those of the source. The calls are words filed in the database; no cut-off is given here.

Tests used:
Mus musculus [1] = assay: Inhibition of Hedgehog signaling in Calu-6 cells xenografted nude mouse PK/PD model assessed as reduction in Gli1 mRNA expression at 75 mg/kg, po bid for 5 days measured 4 hrs post last dose relative to untreated control; type: functional; settings: Calu-6, po, in the assay text read “for 5 doses” for “for 5 days”
Summary of the method: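 Nude mice bearing established Calu-6 tumors got 75 mg/kg by oral gavage BID for five doses. Tumors were harvested 4 h after the last dose. Stromal (murine) Gli1 mRNA was measured and expressed relative to vehicle-treated tumors. Compound was given as free base or HCl salt, suspended in a methylcellulose/Tween or Labrafil-based formulation.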

Cytochrome P450 3A4 = Cytochrome P450 3A4 (Homo sapiens, UniProt P08684); assay: Inhibition of CYP3A4; type: ADME
Cytochrome P450 3A4, sequence (P08684 whole entry): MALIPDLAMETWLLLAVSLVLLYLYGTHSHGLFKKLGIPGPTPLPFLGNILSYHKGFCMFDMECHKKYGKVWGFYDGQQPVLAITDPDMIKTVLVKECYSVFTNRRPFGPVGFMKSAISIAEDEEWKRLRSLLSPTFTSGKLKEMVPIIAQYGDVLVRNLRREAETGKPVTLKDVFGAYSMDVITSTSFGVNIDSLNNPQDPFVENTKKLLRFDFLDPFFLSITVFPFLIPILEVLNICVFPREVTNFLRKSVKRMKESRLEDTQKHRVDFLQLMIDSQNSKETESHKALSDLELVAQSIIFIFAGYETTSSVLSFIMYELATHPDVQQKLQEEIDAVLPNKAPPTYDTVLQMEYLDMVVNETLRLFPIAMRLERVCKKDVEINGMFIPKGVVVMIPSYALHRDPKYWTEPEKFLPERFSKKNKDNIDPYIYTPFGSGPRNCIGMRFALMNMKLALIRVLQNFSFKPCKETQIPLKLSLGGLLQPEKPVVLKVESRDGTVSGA

[2] = Clearance in rat at 5 mg/kg, po or 1 mg/kg, iv; type: ADME, organism-based; settings: in vivo
Summary of the method: (§1)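 Male rats received the TFA salt as a solution. The IV dose was 1 mg/kg in 80% PEG or in 5% DMSO/5% cremophor. The oral dose was 5 mg/kg in 60–80% PEG.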

[3] = Thermodynamic solubility at pH 1.0; type: physicochemical; settings: buffer
Cytochrome P450 2C9 = Cytochrome P450 2C9 (Homo sapiens, UniProt P11712); assay: Inhibition of CYP2C9; type: ADME
Cytochrome P450 2C9, sequence (P11712 whole entry): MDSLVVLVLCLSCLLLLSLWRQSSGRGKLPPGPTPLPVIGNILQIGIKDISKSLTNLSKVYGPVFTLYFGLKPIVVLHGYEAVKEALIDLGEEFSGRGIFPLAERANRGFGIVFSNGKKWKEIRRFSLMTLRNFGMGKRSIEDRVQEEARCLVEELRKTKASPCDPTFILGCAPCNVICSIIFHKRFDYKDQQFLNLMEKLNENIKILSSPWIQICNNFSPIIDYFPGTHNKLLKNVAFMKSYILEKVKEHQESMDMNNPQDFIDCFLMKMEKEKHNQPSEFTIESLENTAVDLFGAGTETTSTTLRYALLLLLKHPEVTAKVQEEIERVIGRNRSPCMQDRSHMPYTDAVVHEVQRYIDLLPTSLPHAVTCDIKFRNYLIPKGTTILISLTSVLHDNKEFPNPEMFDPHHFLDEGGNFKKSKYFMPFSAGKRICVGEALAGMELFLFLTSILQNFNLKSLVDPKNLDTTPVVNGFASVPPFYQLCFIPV

[4] = Inhibition of Hedgehog signaling in human HEPM cells assessed as reduction in receptor-mediated Gli1 mRNA expression by reporter gene assay; type: cell-based
[5] = Thermodynamic solubility at pH 6.5; type: physicochemical; settings: buffer
[6] = Inhibition of Hedgehog signaling in mouse S12 cells assessed as reduction in receptor-mediated Gli1 mRNA expression by reporter gene assay; type: cell-based
[7] = Volume of distribution at steady state in rat at 5 mg/kg, po or 1 mg/kg, iv; type: ADME, organism-based; settings: in vivo, read-out: Vdss; summary of the method: as §1
Mus musculus [8] = assay: Volume of distribution in Calu-6 cells xenografted nude mouse PK/PD model at 75 mg/kg, po bid for 5 days measured 4 hrs post last dose relative to untreated control; type: ADME, organism-based; set-up: dose 75 mg/kg, route oral; settings: in vivo
[9] = Plasma concentration in Calu-6 cells xenografted nude mouse PK/PD model at 75 mg/kg, po bid for 5 days measured 4 hrs post last dose relative to untreated control; type: ADME, organism-based; set-up: dose 75 mg/kg, route oral
Summary of the method: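 Calu-6 tumor-bearing mice were dosed orally 75 mg/kg BID for five doses. Plasma was sampled 4 h after the last dose, at the same time as tumor harvest. Compound was given as free base or HCl salt, suspended in a methylcellulose/Tween or Labrafil-based vehicle.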

Mus musculus [10] = assay: Inhibition of Hedgehog signaling in Calu-6 cells xenografted nude mouse PK/PD model assessed as reduction in Gli1 mRNA expression at 75 mg/kg, po bid for 5 doses measured 4 hrs post last dose relative to untreated control; settings: Calu-6, po
[11] = Plasma concentration in Calu-6 cells xenografted nude mouse PK/PD model at 25 mg/kg, po bid for 5 days measured 6 hrs post last dose relative to untreated control; type: ADME, organism-based; set-up: dose 25 mg/kg, route oral
Mus musculus [12] = assay: Inhibition of Hedgehog signaling in Calu-6 cells xenografted nude mouse PK/PD model assessed as reduction in Gli1 mRNA expression at 25 mg/kg, po bid for 5 days measured 4 hrs post last dose relative to untreated control; type: functional
Mus musculus [13] = assay: Antitumor activity in mouse medulloblastoma allograft model harboring tumors with activating mutations in Hh pathway (Ptch+/-) assessed as complete regression of tumor volume at 5 mg/kg, po bid; type: functional, organism-based; set-up: dose 5 mg/kg
Summary of the method: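 Spontaneous medulloblastomas from Ptch+/- mice passaged subcutaneously in nude mice. Once tumors were established, mice were dosed twice daily for 20 days at 5 mg/kg BID. Tumor volume was followed over time.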

| Compound | IC50 (Cytochrome P450 3A4) [nM] | clearance [2] [mL/min/kg] | solubility thermodynamic [3] [µg/mL] | IC50 (Cytochrome P450 2C9) [nM] | IC50 [4] [nM] | solubility thermodynamic [5] [µg/mL] | IC50 [6] [nM] | Vd [7] [L/kg] | Vd (Mus musculus [8]) [L/kg] | concentration at 4 h [9] [µM] | concentration at 6 h [11] [µM] | inhibition in vivo at 75 mg/kg (Mus musculus [1]) [%] | inhibition in vivo at 75 mg/kg (Mus musculus [10]) [%] | inhibition in vivo at 25 mg/kg (Mus musculus [12]) [%] | inhibition (Mus musculus [13]) |
| --- | --- | --- | --- | --- | --- | --- | --- | --- | --- | --- | --- | --- | --- | --- | --- |
| CS(=O)(=O)c1ccc(C(=O)Nc2ccc(Cl)c(-c3ccccn3)c2)c(Cl)c1 [VISMODEGIB] | > 20000 | 3.7 | 3500 (≈ 8310 µM) | > 20000 | 3 | 10 (≈ 23.7 µM) | 13 | – | – | – | – | 90 | – | – | – |
| NS(=O)(=O)c1ccc(C(=O)Nc2ccc(Cl)c(-c3ccccn3)c2)c(Cl)c1 | > 20000 | – | – | > 20000 | 5 | – | 35 | – | – | – | – | – | – | – | – |
| O=C(NCc1ccccc1)c1ccc(C(=O)Nc2ccc(Cl)c(-c3ccccn3)c2)c(Cl)c1 | > 20000 | – | – | 1200 | 1 | – | 7 | – | – | – | – | – | – | – | – |
| CS(=O)(=O)Nc1ccc(C(=O)Nc2ccc(Cl)c(-c3ccccn3)c2)c(Cl)c1 | > 20000 | 2.4 | 910 (≈ 2090 µM) | 8000 | 2 | 1 (≈ 2.29 µM) | 17 | – | – | 2.2 | – | – | 25 | – | – |
| Cc1nc(NCC(C)C)ccc1C(=O)Nc1ccc(Cl)c(-c2ccccn2)c1 | 19000 | – | – | 500 | 14 | – | 53 | – | – | – | – | – | – | – | – |
| Cc1nc(C(F)(F)F)ccc1C(=O)Nc1ccc(Cl)c(-c2ccccn2)c1 | > 20000 | 4.5 | 1000 (≈ 2550 µM) | > 20000 | 15 | 2 (≈ 5.1 µM) | 42 | 0.95 | – | 15 | – | 40 | – | – | – |
| Cc1nc(NCCO)ccc1C(=O)Nc1ccc(Cl)c(-c2ccccn2)c1 | > 20000 | – | – | > 20000 | 23 | – | 62 | – | – | – | – | – | – | – | – |

More lines, main results first:

| IC50 (Cytochrome P450 3A4) [nM] | clearance [2] [mL/min/kg] | solubility thermodynamic [3] [µg/mL] | IC50 (Cytochrome P450 2C9) [nM] | IC50 [4] [nM] | solubility thermodynamic [5] [µg/mL] | IC50 [6] [nM] | Vd [7] [L/kg] | Vd (Mus musculus [8]) [L/kg] | concentration at 4 h [9] [µM] | concentration at 6 h [11] [µM] | Compound | inhibition in vivo at 75 mg/kg (Mus musculus [1]) [%] | inhibition in vivo at 75 mg/kg (Mus musculus [10]) [%] | inhibition in vivo at 25 mg/kg (Mus musculus [12]) [%] | inhibition (Mus musculus [13]) |
| --- | --- | --- | --- | --- | --- | --- | --- | --- | --- | --- | --- | --- | --- | --- | --- |
| > 20000 | 0.7 | 900 (≈ 2220 µM) | > 20000 | 8 | 6 (≈ 14.8 µM) | 67 | 0.24 | 0.15 | 150 | – | Cc1ncn(-c2ccc(C(=O)Nc3ccc(Cl)c(-c4ccccn4)c3)c(C)n2)n1 | – | 50 | – | – |
| > 20000 | 2 | 3200 (≈ 7110 µM) | 16000 | 5 | 6 (≈ 13.3 µM) | 22 | 0.38 | – | 22 | – | CC(=O)N1CCN(c2ccc(C(=O)Nc3ccc(Cl)c(-c4ccccn4)c3)c(C)n2)CC1 | 80 | – | – | – |
| > 20000 | 6.7 | 4300 (≈ 9010 µM) | 4500 | 0.4 | 3 (≈ 6.28 µM) | 4 | – | – | – | 1.7 | O=C(NCc1ccccn1)c1ccc(C(=O)Nc2ccc(Cl)c(-c3ccccn3)c2)c(Cl)c1 | – | – | 90 | Active |
| > 20000 | 35 | 4300 (≈ 8530 µM) | 9000 | 5 | 60 (≈ 119 µM) | 33 | – | – | – | – | O=C(Nc1ccc(Cl)c(-c2ccccn2)c1)c1ccc(C(=O)N2CCS(=O)(=O)CC2)cc1Cl | – | – | – | – |
| > 20000 | 5.5 | 110 (≈ 253 µM) | 16000 | 1 | 3 (≈ 6.89 µM) | 3 | – | – | 0.3 | – | CS(=O)(=O)Cc1ccc(C(=O)Nc2ccc(Cl)c(-c3ccccn3)c2)c(Cl)c1 | 0 | – | – | – |
| > 20000 | – | – | > 20000 | 5 | – | 160 | – | – | – | – | CCN1CCN(c2ccc(C(=O)Nc3ccc(Cl)c(-c4ccccn4)c3)c(C)n2)CC1 | – | – | – | – |
| 200 | 4 | 4000 (≈ 10600 µM) | 200 | 8 | 8 (≈ 21.2 µM) | 47 | 1.4 | – | – | – | O=C(Nc1ccc(Cl)c(-c2ccccn2)c1)c1ccc(-n2cncn2)nc1 | – | – | – | – |
